Test results: ChEMBL document CHEMBL4651341, “The discovery of a novel series of compounds with single-dose efficacy against juvenile and adult Schistosoma species” (PLoS Negl Trop Dis, 2021)
pEC50: −log10 of the molar value. Converted amounts (≈) assume the structure as drawn.

Experiments:
[1] = Mean plasma concentration at 4h in Swiss albino male mice at […] per compound (administered orally in a mixture of 5 compounds to 3 mice) assessed by LCMS/MS.; format: ADME, organism-based; settings: mouse, po
[2] = Mean time to peak plasma concentration in Swiss albino male mice at […] per compound (administered orally in a mixture of 5 compounds to 3 mice) assessed by LCMS/MS.; format: ADME, organism-based; settings: mouse, po
[3] = Partition coefficient of compound between n-octanol and PBS (pH7.4); format: physicochemical; settings: octanol/water, pH 7.4
Summary of the method: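 Shake-flask method using octanol and PBS pH 7.4, each pre-saturated with the other. Compound was shaken 2 h at 850 rpm, 25 °C, then the phases were separated by centrifugation and both layers diluted and analysed by LC-MS/MS. LogD = log(octanol AUC × relative dilution / buffer AUC).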

[4] = Concentration of drug in plasma at 4h following oral drug adminstration at given dose. Determined by LCMS/MS; format: ADME, organism-based; settings: CD1, mouse
Summary of the method: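 Plasma sampled from the mice of the efficacy experiments, each animal sampled once: one animal per group at 1, 4 and 8 h, two per group at 24 h. Plasma prepared by acetonitrile protein precipitation and analysed by LC-MS against a 10-point calibration line spiked in blank matrix, with QCs at three or more levels.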

[5] = Concentration required to kill 50% HepG2 cells as detected by MTT staining; format: toxicity, cell-based; settings: homo sapiens, read-out: TC50 (the source's name)
[6] = Mean oral bioavailability in Swiss albino male mice at […] per compound (administered in a mixture of 5 compounds to 3 mice) assessed by LCMS/MS.; further: dose 2.5 mg/kg; format: ADME, organism-based; settings: male, Swiss albino, mouse, in vivo, read-out: Bioavailability
[7] = Mean AUC inf in Swiss albino male mice at 1 mg/kg per compound (administered iv in a mixture of 5 compounds to 3 mice) assessed by LCMS/MS.; format: ADME, organism-based; settings: male, Swiss albino, mouse, in vivo
Summary of the method: (§1)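 Male Swiss albino mice (~30 g), 3 per experiment, mostly dosed as mixtures of 5 compounds iv via the lateral tail vein. Vehicle: 10% DMSO/90% 50 mM Na2HPO4 with 0.5% Tween-80. Blood sampled at 5, 15, 30 min and 1, 2, 4, 8, 24 h. Plasma stored at −20 °C and quantified by LC-MS after acetonitrile precipitation.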

[8] = Mean observed clearance in Swiss albino male mice at 1 mg/kg per compound (administered iv in a mixture of 5 compounds to 3 mice) assessed by LCMS/MS.; format: ADME, organism-based; settings: male, Swiss albino, mouse, in vivo, read-out: Clearance (converted); summary of the method: as §1
[9] = Mean volume of distribution at steady state in Swiss albino male mice at 1 mg/kg per compound (administered iv in a mixture of 5 compounds to 3 mice) assessed by LCMS/MS.; format: ADME, organism-based; settings: mouse, in vivo, read-out: Volume
Summary of the method: (§2)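 Male Swiss albino mice (~30 g), 3 per experiment, mostly dosed as mixtures of 5 compounds iv via the lateral tail vein. Vehicle: 10% DMSO/90% 50 mM Na2HPO4 with 0.5% Tween-80. Plasma stored at −20 °C and quantified by LC-MS after acetonitrile precipitation.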

[10] = Mean half-life in Swiss albino male mice at 1 mg/kg per compound (administered iv in a mixture of 5 compounds to 3 mice) assessed by LCMS/MS.; format: ADME, organism-based; settings: mouse, in vivo; summary of the method: as §2
[11] = Mean plasma concentration at 24h in Swiss albino male mice at […] per compound (administered orally in a mixture of 5 compounds to 3 mice) assessed by LCMS/MS.; format: ADME, organism-based; settings: mouse, po
[12] = Percentage of parent compound remaining after incubation for 30 minutes with cyropreserved human hepatocytes at a concentration of 1uM compound and 1 million cells/uL, determined by LCMS/MS; format: ADME, tissue-based, Hepatocyte; settings: cryopreserved human hepatocytes, read-out: Stability
Summary of the method: (§3)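 Compound was incubated at 1 µM final (2 µM working solution mixed 1:1 with hepatocyte suspension) in supplemented KHB pH 7.4. Conditions: 37 °C, 5% CO2, gentle mixing, duplicates. Reaction quenched with ice-cold acetonitrile containing standard; analysed by LC-MS/MS. % remaining = AUC at t / AUC at T0.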

[13] = Plasma protein binding determined at 10uM by LC-MS/MS.; format: ADME, cell-free
Summary of the method: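 Equilibrium dialysis of plasma spiked at 10 µM (0.1% DMSO) against PBS pH 7.4, 6 h at 37 °C, duplicates. Both chambers analysed by LC-MS/MS after acetonitrile precipitation. % free = buffer/plasma area ratio; recovery also calculated.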

[14] = Percentage of parent compound remaining after incubation for 30 minutes with cyropreserved mouse hepatocytes at a concentration of 1uM compound and […], determined by LCMS; format: ADME, tissue-based, Hepatocyte; settings: cryopreserved mouse hepatocytes, read-out: Stability; summary of the method: as §3
[15] = Solubility at 25 degC of compound (diluted from DMSO) in PBS at pH 7.4 determined after 24h (1h sonication, 22h shaking, 1h sonication) by LCMS/MS; format: physicochemical
[16] = test system: Schistosoma mansoni; assay: Concentration required to kill 50% of 42 day old worms 5 days after drug treatment.; format: functional, organism-based; settings: Puerto Rican, 120 h
Summary of the method: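 Adult S. mansoni were perfused from CD1 mice 6 weeks post-infection and washed. They were cultured 3 pairs per well in 1 mL DMEM with 2 mM glutamine, penicillin/streptomycin and 10% FCS […] at 37 °C, 5% CO2. Viability of individual worms was scored on day 5 (120 h).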

[17] = test system: Schistosoma mansoni; assay: Concentration required to kill 50% of 21 day old worms 5 days after drug treatment.; format: functional, organism-based; settings: Puerto Rican, 120 h
Summary of the method: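 Juvenile S. mansoni (Puerto Rican strain) were perfused from CD1 mice 3 weeks post-infection and washed. They were cultured 6–8 per well in 200 µL DMEM with 2 mM glutamine, penicillin/streptomycin and 10% FCS at 37 °C, 5% CO2. Viability of individual worms was scored on day 5 after dosing (120 h).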

[18] = Percentage of parent compound remaining after incubation for 90 minutes with cyropreserved human hepatocytes at a concentration of 1uM compound and 1 million cells/uL, determined by LCMS/MS; format: ADME, tissue-based, Hepatocyte; settings: cryopreserved human hepatocytes, read-out: Stability; summary of the method: as §3
[19] = Percentage of parent compound remaining after incubation for 90 minutes with cyropreserved mouse hepatocytes at a concentration of 1uM compound and […], determined by LCMS; format: ADME, tissue-based, Hepatocyte; settings: cryopreserved mouse hepatocytes, read-out: Stability; summary of the method: as §3

In the case of `CC(C)c1nc2cnc(-c3ccc(F)c(C(F)(F)F)c3)cn2c1-c1ccc2[nH]ncc2c1F`, the concentration at 4 h [1] was 318 ng/mL, the Tmax [2] was 1 h and the Lipophilicity [3] was 4.19 =. It also gave a concentration at 4 h [4] of 1150 ng/mL and a CC50 [5] of 12 µM.
For `CC(C)c1nn2cnc(-c3cccc(C(F)(F)F)c3)cc2c1-c1c(F)cc(O)cc1F`, the bioavailability [6] was 14.5%, the AUC(0-inf) [7] was 195 ng·h/mL and the clearance [8] was 42.8 mL/min/kg. For the same compound, the Vd [9] was 3.67 L/kg, the half-life [10] was 1.59 h and the concentration at 24 h [11] was 0.1 ng/mL. For the same compound, the concentration at 4 h [1] was 12.5 ng/mL, the Tmax [2] was 0.25 h and the remaining at 0.5 h, 1 µM [12] was 68.4%. For the same compound, the Binding ([13]; human) was 100%, the Binding ([13]; mouse) was 100% and the Lipophilicity [3] was 5.11 =. For the same compound, the remaining at 0.5 h, 1 µM [14] was 95.9%, the solubility kinetic at 24 h [15] was 91.9 µM (≈ 39.8 µg/mL) and the pEC50 [16] was 7.66. It also gave a pEC50 [17] of over 7.91 and a CC50 [5] of 8.4 µM.
`CC(C)c1cc(-c2cn3c(-c4ccc5[nH]ncc5c4F)c(C(F)(F)F)nc3cn2)ccc1F` showed a concentration at 4 h [1] of 52.3 ng/mL, a Tmax [2] of 0.417 h and a pEC50 [17] of over 8.57. For the same compound, the concentration at 4 h [4] was 1250 ng/mL and the CC50 [5] was over 17 µM.
With `Fc1c(-c2c(C(F)(F)F)nc3cnc(-c4cccc(C(F)(F)C(F)(F)F)c4)cn23)ccc2[nH]ncc12` the clearance [8] was 1.43 mL/min/kg, the concentration at 4 h [1] was 655 ng/mL and the Lipophilicity [3] was 4.5 =. The concentration at 4 h [4] was 1100 ng/mL and the CC50 [5] was 10.9 µM.
`Oc1cc(F)c(-c2c(C3CC3)nc3cnc(-c4ccc(F)c(S(F)(F)(F)(F)F)c4)cn23)c(F)c1` showed a remaining at 1.5 h, 1 µM [18] of 40.2%, a remaining at 1.5 h, 1 µM [19] of 84.9% and a solubility kinetic at 24 h [15] of 41.1 µM (≈ 20.9 µg/mL). It also gave a pEC50 [16] of 8.24, a pEC50 [17] of 7.98 and a CC50 [5] of 10.1 µM.
Compound `Fc1c(-c2c(C(F)(F)F)nc3cnc(-c4cccc(OC(F)(F)F)c4)cn23)ccc2[nH]ncc12` has a bioavailability [6] of 114%, an AUC(0-inf) [7] of 433 ng·h/mL and a clearance [8] of 19.3 mL/min/kg. The Vd [9] was 5.68 L/kg, the half-life [10] was 5.8 h and the concentration at 24 h [11] was 8.87 ng/mL. The concentration at 4 h [1] was 182 ng/mL, the Tmax [2] was 0.667 h and the remaining at 1.5 h, 1 µM [18] was 54%. It also gave a remaining at 1.5 h, 1 µM [19] of 88.7%, a pEC50 [16] of 7.69 and a pEC50 [17] of 7.63. It also gave a CC50 [5] of 9.71 µM.
For `CC(C)c1nc2cnc(-c3ccc(F)c(C(F)(F)F)c3)cn2c1-c1c(F)cc(O)cc1F`, the AUC(0-inf) [7] was 466 ng·h/mL, the clearance [8] was 18 mL/min/kg and the Tmax [2] was 0.25 h. It also gave a pEC50 [16] of over 7.34, a concentration at 4 h [4] of 4140 ng/mL and a CC50 [5] of 7.13 µM.
`CC(C)c1cc(-c2cn3c(-c4ccc5[nH]ncc5c4F)c(C4CC4)nc3cn2)ccc1F` showed a bioavailability [6] of 149%, an AUC(0-inf) [7] of 530 ng·h/mL and a half-life [10] of 6.18 h. The concentration at 4 h [1] was 295 ng/mL, the Tmax [2] was 1.33 h and the Lipophilicity [3] was 6.53 =. It also gave a concentration at 4 h [4] of 104 ng/mL and a CC50 [5] of 15.8 µM.
For `Fc1ccc(-c2cn3c(-c4ccc5[nH]ncc5c4F)c(C4CC4)nc3cn2)cc1S(F)(F)(F)(F)F`, the remaining at 1.5 h, 1 µM [18] was 101%, the remaining at 1.5 h, 1 µM [19] was 88.6% and the solubility kinetic at 24 h [15] was 0.823 µM (≈ 0.423 µg/mL). For the same compound, the pEC50 [16] was 7.76, the pEC50 [17] was 7.53 and the CC50 [5] was 14.8 µM.
